Shown are actives, neighbours in structure and some others; about 4.7% of the full set was active somewhere.
AHR activator: human AHR activation; AHR-responsive luciferase reporter cells, luminescence; activation, % at 5 µM; actives 2.5% (n = 320,000); in the data active = activation above about 47%
MC4R antagonist: antagonists of human melanocortin 4 receptor (MC4R); P32245; MC4R-expressing cells, MTII-stimulated cAMP, LANCE TR-FRET; inhibition, % at 6.5 µM; actives 0.48% (n = 360,000); AID 540295;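 active = inhibition above its plate's cutoff, the mean of tested wells on that plate plus 3 SD, cut at about 29% in these data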
Target sequence (P32245 whole entry, looked up): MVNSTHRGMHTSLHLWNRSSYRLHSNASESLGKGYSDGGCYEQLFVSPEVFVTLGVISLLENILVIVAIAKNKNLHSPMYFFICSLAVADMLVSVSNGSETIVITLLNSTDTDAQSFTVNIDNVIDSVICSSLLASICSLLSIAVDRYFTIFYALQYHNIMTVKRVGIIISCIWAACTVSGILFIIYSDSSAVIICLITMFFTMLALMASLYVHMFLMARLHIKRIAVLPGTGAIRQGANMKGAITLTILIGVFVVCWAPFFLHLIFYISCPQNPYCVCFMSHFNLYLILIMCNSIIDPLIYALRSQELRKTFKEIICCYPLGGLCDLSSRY
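Test system: U2OS cells stably expressing human melanocortin 4 receptor (MC4R); also added: Melanotan II challenge; compound: 6.5 µM single dose; timing: 30-min compound preincubation, 1-h Melanotan II challenge, 1-h detection, room temperature; signal: Eu-cAMP/anti-cAMP TR-FRET, emission 671 nm; repeats: one well per compound, no replicates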
FXN GAA850 act: frataxin GAA850 promoter activation | activation, % at 6 µM | actives 0.56% (n = 360,000) | AID 540364 | HEK293 lucGAA850 FXN promoter luciferase reporter, 24 h; percent of 10 µM SAHA response;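 active = activation above the average of all compounds screened plus 3 SD, cutoff fixed separately per campaign, cut at about 7.5% in these data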
HTR2A ag: activates the mouse 5-HT2A serotonin receptor; AID 624169; actives 0.66% (n = 360,000); activation, % at 7.6 µM; CHO-K1 mHTR2A beta-arrestin complementation, luminescence; percent of 30 µM serotonin response;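 active = activation above a run cutoff, the mean activation of all tested compounds plus 3 SD, cut at about 14% in these data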
MC4R ag barr: agonists of human melanocortin 4 receptor (MC4R) beta-arrestin; U2OS MC4R beta-arrestin complementation, luminescence; percent of melanotan II response, DMSO zero; actives 0.98% (n = 360,000); P32245; AID 540308; activation, % at 8.9 µM;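 active = activation above a per-plate cutoff, the mean activation of sample wells on that plate plus 3 SD, cut at about 8% in these data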
MOR ag counter: counter-screen for mouse HTR2A agonists: human mu opioid receptor agonists; U2OS OPRM1 beta-arrestin PathHunter, luminescence; DMSO 0%, DAMGO 9.3 µM 100%; actives 5.3% (n = 2,300); activation, % at 9.3 µM; AID 624380; shares compounds with HTR2A ag;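 active = mean activation above the mean of DMSO-only wells plus 3 SD, cut at about 0.5% in these data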
m5-HT2A ag conf: mouse HTR2A agonism confirmed | activation, % at 7.6 µM | actives 19% (n = 2,300) | AID 624381 | CHO-K1 PathHunter beta-arrestin recruitment, luminescence; DMSO 0%, 30 µM serotonin 100% | shares compounds with HTR2A ag;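 active = mean activation across triplicates above the hit threshold derived in the original primary screen, cut at about 15% in these data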
Hits are given with their value; n = inactive; x = not tested or not shown.

SMILES	AHR activator	MC4R antagonist	FXN GAA850 act	HTR2A ag	MC4R ag barr	MOR ag counter	m5-HT2A ag conf
CCC1=C(OC(=O)N(CC)CC)N2C(=O)OC(=NCC3CC3)[C@]2(C)[C@H]2C1=CC[C@H]1C(=O)N(CC)C(=O)[C@H]12	n	n	n	16.3	n	n	n
CCS(=O)(=O)Nc1ccc(-c2nc3cccnc3s2)cc1	65.6	n	n	26.9	n	n	n
CC12CC3CC(C)(C1)CC(C(O)CN1CCOCC1)(C3)C2 (stereo not drawn)	n	n	n	16.0	n	n	n
Cc1ccc(S(=O)(=O)N2CCCC2CNC(=O)c2ccc(F)c(F)c2)cc1 (stereo not drawn)	n	n	n	n	n	x	x
CC1(C2CC2)NC(=O)N(CC(=O)NCC(=O)Nc2ccc(F)c(F)c2F)C1=O (stereo not drawn)	n	n	n	n	n	x	x
O=[N+]([O-])c1ccccc1S(=O)(=O)N/C(=N/S(=O)(=O)c1ccccc1)c1ccccc1	n	n	n	n	n	x	x
CCOC(=O)[C@H]1[C@H]2COc3cc(OC)ccc3[C@@H]2N2C(=O)CN(CCc3c[nH]c4ccccc34)C(=O)[C@@]12C	n	n	n	n	n	x	x
CC(Sc1ncnc2sc(-c3ccccc3)cc12)C(=O)NCC1CCCO1 (stereo not drawn)	n	n	n	n	n	x	x
COc1ccc(N2CCN(c3nc(=S)n(-c4ccccc4)c(C)c3C(C)=O)CC2)cc1	n	n	n	n	n	x	x
Cn1c(N)c(C(=O)COC(=O)CCC2CCCC2)c(=O)n(C)c1=O	n	n	n	20.2	n	n	n
CCSc1nnc(NC(=O)c2ccc3c(c2)OCO3)s1	n	n	n	n	n	x	x
CCOC(=O)CSc1nc2sc3c(c2c(=O)n1CC)CC(C)(C)OC3	n	n	n	23.1	n	n	n
COc1ccc(Cl)cc1NC(=O)COC(=O)C1COc2ccccc2O1 (stereo not drawn)	n	n	n	n	n	x	x
COc1ccc(CC(=O)Oc2ccc(Br)cc2F)cc1S(=O)(=O)N1CCOCC1	n	n	n	n	n	x	x
CC(C)NC(=O)N[C@H]1CC[C@H](CC(=O)NCc2ccc(Oc3ccccc3)cc2)O[C@@H]1CO	x	x	x	14.8	x	n	n
Cc1cc2cc(CCNC(=O)CCc3ccccc3)c(=O)[nH]c2cc1C	n	n	n	21.9	n	n	n
COc1ccc(CC2(CO)CCN(Cc3cc4ccccc4o3)CC2)cc1	n	n	n	40	n	n	66
CN(Cc1ccccc1)S(=O)(=O)c1ccc(OCC(=O)NCc2ccccn2)cc1	n	n	n	18	n	n	n
Cc1csc2c(N3CCN(C(=O)Nc4ccc(OC(F)(F)F)cc4)CC3)ncnc12	n	n	n	14.4	n	n	n
COC(=O)[C@]12CCCCC=C1N(Cc1ccc(Cl)cc1Cl)C(=O)[C@H](CC(=O)N1CCN(C(=O)C3CC3)CC1)C2	x	x	x	n	x	x	x
CCCCNc1c(-c2cccnc2)nc2nc(C)cc(C)n12	x	x	x	20.2	x	n	n
COc1ccc([C@@H]2[C@@H]3C(=O)N(C(C)(C)C)C(=O)[C@@H]3[C@]3(Cc4ccc(Cl)cc4)C(=O)N(c4cccc(Br)c4)C(=O)N23)cc1	n	n	n	n	n	x	x
NC(=O)CC(NC(=O)c1ccccc1)c1ccc(NC2CCCCCCC2)c([N+](=O)[O-])c1 (stereo not drawn)	n	n	n	19	n	n	n
O=C1c2cccc3c([N+](=O)[O-])ccc(c23)C(=O)N1CCc1ccccn1	n	n	n	n	n	x	x
CC(=O)Nc1ccc(S(=O)(=O)N2CC(=O)NC(=O)C2)cc1	n	n	n	20.1	n	n	n
SMILES	AHR activator	MC4R antagonist	FXN GAA850 act	HTR2A ag	MC4R ag barr	MOR ag counter	m5-HT2A ag conf
FC(F)(F)c1cccc(CN2CCN(c3ncccn3)CC2)c1	n	n	n	20.5	n	n	65.9
COC(=O)C1CCN(c2ccc([N+](=O)[O-])cc2)CC1	n	n	n	n	n	x	x
COc1cc(C(=O)NC(C)c2ccc(-n3ccnc3)cc2)cc(OC)c1C (stereo not drawn)	n	n	n	n	n	x	x
COc1ccc(NS(=O)(=O)c2cc(N/C(=N\S(=O)(=O)c3ccccc3)c3ccc(F)cc3)ccc2Cl)cc1	n	n	n	n	n	x	x
Cc1ccc(C2CC(=O)NC(SCc3ccccc3)=C2C#N)cc1 (stereo not drawn)	n	n	n	n	n	x	x
COc1ccc(C)cc1S(=O)(=O)N(C)CC(=O)NCc1ccco1	n	n	n	15.9	n	n	n
CC(=O)Nc1ccc(Nc2ccc3c4c(cc(=O)n3C)-c3ccccc3C(=O)c24)cc1	n	n	n	n	n	x	x
COc1ccc(CCC(=O)N/N=C/c2ccc3c(c2)OCO3)cc1	n	n	n	n	n	x	x
Cc1noc(NS(=O)(=O)c2ccc(N/C=C\C(=O)c3ccncc3)cc2)c1C	n	n	n	n	n	x	x
O=C(CSc1ccc2nnc(-c3ccncc3)n2n1)Nc1ccc2c(c1)OCCO2	n	n	n	n	n	x	x
Cc1nc2cc(Cl)c([N+](=O)[O-])cc2s1	n	n	n	18.5	n	n	n
O=C(NC1CCCC1)C1CCCN1S(=O)(=O)c1cccc2cccnc12 (stereo not drawn)	n	n	n	22	n	n	n
COc1ccc(-n2c(SCC(=O)NCC3CCCO3)nc3c(c2=O)SCC3)cc1 (stereo not drawn)	n	n	n	15.4	n	n	n
Cc1ccc(S(=O)(=O)NCCCCCCNS(=O)(=O)c2ccc(C)cc2)cc1	x	n	n	n	n	x	x
COCCNCC(=O)N1CCCCCC1	n	n	n	17	n	n	n
COc1ccccc1C(=O)NC(=O)CSc1ccc(C)c(C)c1	n	n	n	n	n	x	x
Cc1cc(N(CN2CCCC2=O)C(=O)c2ccccc2)no1	n	n	n	19	n	n	n
O=[N+]([O-])c1cnc(Sc2ccncn2)c([N+](=O)[O-])c1	x	n	n	n	n	x	x
COc1ccc(-c2cnc3c(NC=O)cc(-c4ccc(S(C)(=O)=O)cc4)cn23)cc1OC	x	n	n	15.0	n	n	n
Cc1cc2c3c(c1C)C1(C(=O)N3C(C)(C)CC2C)C(C#N)=C(N)Oc2cc(O)ccc21 (stereo not drawn)	n	n	n	25	n	n	n
C[C@@H]1CN([C@H](C)CO)C(=O)c2cc(NS(=O)(=O)c3ccc(F)cc3)ccc2O[C@@H]1CN(C)Cc1ccc(Cl)c(Cl)c1	n	n	n	21	n	n	n
COc1cccc(N2CCN(C(=O)c3ccc(=O)oc3)CC2C)c1 (stereo not drawn)	n	n	n	21	n	n	n
O=[N+]([O-])c1cccc(CN2CCN(c3ncccn3)CC2)c1	n	n	n	14.6	n	n	59.5
COC(=O)c1ccc(CNC(=O)COC(=O)CNS(=O)(=O)c2ccc(C)cc2)cc1	x	n	n	n	n	x	x
